Series [1] addresses Histamine H3 receptor (Rattus norvegicus, UniProt Q9QYN8). Briefly: In vitro binding affinity for rat histamine H3 receptor using [3H]N-alpha-methylhistamine. The method, boiled down:
(§1)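 Radioligand binding used membranes from cells transfected with cloned human or rat H3 receptors.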

The target in series [2] is Histamine H3 receptor (Homo sapiens, UniProt Q9Y5N1). Briefly: In vitro binding affinity for human histamine H3 receptor using [3H]N-alpha-methylhistamine. The method, boiled down:
as §1

Series [3] in a line: Maximum plasma concentration upon p.o. dose of 1 mg/kg in rats. Format: ADME, organism-based. Set-up: dose 1 mg/kg, route oral. The following applies: rat, po.
A short description of series [4]: Oral bioavailability in rat (dose 1 mg/kg). The following applies: in vivo. Format: ADME, organism-based.
Series [5] is described as follows: Plasma clearance upon i.v. dose of 1 mg/kg in rats. Format: ADME, organism-based. The conditions noted are these: rat, iv. Set-up: dose 1 mg/kg, route intravenous.
The nature of series [6]: Area under plasma concentration curve of the compound upon p.o. dose of 1 mg/kg in rats. Set-up: dose 1 mg/kg, route oral. Format: ADME, organism-based. The conditions noted are these: rat, in vivo, po.
The nature of series [7]: Area under plasma concentration curve of the compound upon i.v. dose of 1 mg/kg in rats. Format: ADME, organism-based. Also noted: dose 1 mg/kg, route intravenous. The following applies: rat, in vivo, iv.
Series [8] can be described thus: Terminal half life upon p.o. dose of 1 mg/kg in rats. Also noted: dose 1 mg/kg, route oral. Format: ADME, organism-based. The following applies: rat, in vivo, po.
Series [9] is described as follows: Terminal half life upon i.v. dose of 1 mg/kg in rats. Format: ADME, organism-based. Set-up: dose 1 mg/kg, route intravenous. The conditions noted are these: rat, in vivo, iv.

Consider 30 molecules from ChEMBL document CHEMBL1141118, “Synthesis and SAR of 5-amino- and 5-(aminomethyl)benzofuran histamine H3 receptor antagonists with improved potency” (J Med Chem, 2005).

Chain of Histamine H3 receptor (Homo sapiens, UniProt Q9Y5N1) (Q9Y5N1 whole entry): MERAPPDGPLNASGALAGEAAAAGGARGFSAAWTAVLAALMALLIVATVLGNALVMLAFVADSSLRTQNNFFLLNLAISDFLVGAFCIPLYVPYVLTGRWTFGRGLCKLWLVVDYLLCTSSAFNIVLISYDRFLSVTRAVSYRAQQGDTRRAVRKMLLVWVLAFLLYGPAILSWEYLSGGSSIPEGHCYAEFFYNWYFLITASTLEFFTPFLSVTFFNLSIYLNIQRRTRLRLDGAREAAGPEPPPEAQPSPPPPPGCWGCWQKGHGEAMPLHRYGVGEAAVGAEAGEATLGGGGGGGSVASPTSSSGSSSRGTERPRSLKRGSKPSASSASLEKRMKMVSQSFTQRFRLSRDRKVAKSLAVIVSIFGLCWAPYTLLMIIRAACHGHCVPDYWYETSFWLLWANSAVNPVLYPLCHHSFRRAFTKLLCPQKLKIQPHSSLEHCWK
Chain of Histamine H3 receptor (Rattus norvegicus, UniProt Q9QYN8) (Q9QYN8 whole entry): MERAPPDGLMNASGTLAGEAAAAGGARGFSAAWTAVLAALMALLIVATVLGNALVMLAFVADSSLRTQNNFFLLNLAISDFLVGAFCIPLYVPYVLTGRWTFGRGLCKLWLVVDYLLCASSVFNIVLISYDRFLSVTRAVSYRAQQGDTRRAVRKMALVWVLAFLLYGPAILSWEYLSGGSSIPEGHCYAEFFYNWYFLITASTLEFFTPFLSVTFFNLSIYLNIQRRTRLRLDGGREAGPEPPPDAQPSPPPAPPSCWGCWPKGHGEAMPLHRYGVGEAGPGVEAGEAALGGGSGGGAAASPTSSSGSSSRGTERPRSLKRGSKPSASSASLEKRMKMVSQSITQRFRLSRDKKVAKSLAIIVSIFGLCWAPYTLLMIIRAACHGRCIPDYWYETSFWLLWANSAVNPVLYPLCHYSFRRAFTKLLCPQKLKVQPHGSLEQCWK

Turning to `C[C@@H]1CCCN1CCc1cc2cc(Nc3ncccc3[N+](=O)[O-])ccc2o1`, the Ki (commonly the dissociation constant of the complex between target and ligand, obtained from inhibition or displacement) was 350 pM in series [1] and 140 pM in series [2].
The like results for `C[C@@H]1CCCN1CCc1cc2cc(Nc3ccc(C(F)(F)F)cn3)ccc2o1` were, in that order, 2760 pM and 540 pM.
The like results for `C[C@@H]1CCCN1CCc1cc2cc(Nc3cnccn3)ccc2o1` were, in that order, 380 pM and 110 pM.
Take `C[C@@H]1CCCN1CCc1cc2cc(CNc3ccc([N+](=O)[O-])cc3)ccc2o1`: the results for the Ki in series [1] and in series [2] were 2120 pM and 740 pM, respectively.
The like results for `C[C@@H]1CCCN1CCc1cc2cc(CNc3ncccc3[N+](=O)[O-])ccc2o1` were, in that order, 2710 pM and 430 pM.
On the same counts, the results for `C[C@@H]1CCCN1CCc1cc2cc(CNc3ncc([N+](=O)[O-])s3)ccc2o1` are 680 pM and 190 pM.
With `C[C@@H]1CCCN1CCc1cc2cc(CNc3ccc(Cl)nn3)ccc2o1`, the figures for the Ki in [1] and in series [2] were 1580 pM and 310 pM, respectively.
On the same counts, the results for `C[C@@H]1CCCN1CCc1cc2cc(CNc3ccc([N+](=O)[O-])cn3)ccc2o1` are 1190 pM and 300 pM.
As to `C[C@@H]1CCCN1CCc1cc2cc(Nc3ncccn3)ccc2o1`, the inhibition constant Ki in [1] came out at 2010 pM; in [2] it was 310 pM.
With `C[C@@H]1CCCN1CCc1cc2cc(CNc3ccc(C#N)cn3)ccc2o1`, the inhibition constant Ki in series [1] came to 1420 pM; in series [2], 340 pM.
The like results for `C[C@@H]1CCCN1CCc1cc2cc(CNc3cc(C#N)nc(C#N)c3)ccc2o1` were, in that order, 400 pM and 130 pM.
For `C[C@@H]1CCCN1CCc1cc2cc(-c3ccc(C#N)cc3)ccc2o1`, the highest level in series [3] (Cmax) was 39.6 ng/mL. The bioavailability (in general, dose-corrected exposure relative to a reference, in per cent) in series [4] worked out at 61.8%. Also, the clearance (in general, a measure of how efficiently the substance is removed, as volume per time) in series [5] amounted to 25.7 mL/min/kg. The AUC (in general, concentration integrated over time) in series [6] stood at 426 ng·h/mL; in [7] it was 667 ng·h/mL. Further, the half-life (commonly the time in which the quantity being followed falls by half) in series [8] was 6.7 h; in [9], 5.7 h.
As for `CCc1cnc(Nc2ccc3oc(CCN4CCC[C@H]4C)cc3c2)nc1`, the Cmax – broadly, the maximum level reached in the sampled fluid or tissue – in series [3] was determined as 16.2 ng/mL. Also, the Ki in series [1] was found to be 2510 pM; in [2] it was 620 pM. The bioavailability in series [4] was 29%. For the same molecule, in [5], the clearance is 47 mL/min/kg. In addition, the AUC in [6] is 103 ng·h/mL; in series [7], 355 ng·h/mL. For the same molecule, the half-life in [8] was 4.8 h; in series [9], 3.7 h.
`CCc1cnc(NCc2ccc3oc(CCN4CCC[C@H]4C)cc3c2)nc1` had a Cmax in series [3] of 7.1 ng/mL. In addition, the inhibitory constant (Ki) was determined as 580 pM in series [1] and 330 pM in series [2]. The bioavailability in [4] was determined as 9%. For the same molecule, the clearance in series [5] was 79.8 mL/min/kg. In addition, the AUC turned out to be 18.9 ng·h/mL in series [6] and 210 ng·h/mL in [7]. In series [9], the half-life is 1.7 h.
Turning to `C[C@@H]1CCCN1CCc1cc2cc(Nc3ccc(C#N)cc3)ccc2o1`, the values for the Ki in series [1] and in [2] were 1350 pM and 270 pM, respectively.
For `C[C@@H]1CCCN1CCc1cc2cc(CNc3ccccc3[N+](=O)[O-])ccc2o1`, the Ki in series [1] amounted to 870 pM; in series [2] it was 310 pM.
The like results for `C[C@@H]1CCCN1CCc1cc2cc(Nc3ccccc3[N+](=O)[O-])ccc2o1` were, in that order, 870 pM and 220 pM.
On the same counts, the results for `C[C@@H]1CCCN1CCc1cc2cc(Nc3ccc([N+](=O)[O-])cn3)ccc2o1` are 110 pM and 50 pM.
As to `Cc1ccc(C#N)c(Nc2ccc3oc(CCN4CCC[C@H]4C)cc3c2)n1`, the inhibitory constant (Ki) in series [1] amounted to 17900 pM; in series [2] it was 2980 pM.
The like results for `C[C@@H]1CCCN1CCc1cc2cc(CNc3ncc(Br)cn3)ccc2o1` were, in that order, 4020 pM and 1220 pM.
The like results for `C[C@@H]1CCCN1CCc1cc2cc(CNc3cncnc3)ccc2o1` were, in that order, 2510 pM and 690 pM.
The like results for `C[C@@H]1CCCN1CCc1cc2cc(CNc3cnccn3)ccc2o1` were, in that order, 800 pM and 290 pM.
Turning to `C[C@@H]1CCCN1CCc1cc2cc(CNc3nccnc3C#N)ccc2o1`, the inhibition constant (Ki) is 3960 pM in [1] and 1040 pM in [2].
The like results for `C[C@@H]1CCCN1CCc1cc2cc(Nc3cccc(C#N)c3)ccc2o1` were, in that order, 1470 pM and 290 pM.
On the same counts, the results for `C[C@@H]1CCCN1CCc1cc2cc(CNc3cccc(C#N)c3)ccc2o1` are 1180 pM and 400 pM.
The like results for `C[C@@H]1CCCN1CCc1cc2cc(CNc3ncc([N+](=O)[O-])cc3[N+](=O)[O-])ccc2o1` were, in that order, 2880 pM and 710 pM.
For `C[C@@H]1CCCN1CCc1cc2cc(CNc3ncccn3)ccc2o1`, the Cmax in [3] turned out to be 34.5 ng/mL. Also, the figures for the Ki in series [1] and in series [2] were 3270 pM and 840 pM, respectively. This molecule also had a bioavailability in series [4] of 20.6%. For the same molecule, in series [5], the clearance is 47.7 mL/min/kg. In addition, the figures for the area under the curve (AUC) in series [6] and in series [7] were 72.1 ng·h/mL and 350 ng·h/mL, respectively. The half-life in series [8] is 1.7 h; in series [9], 1 h.
With `C[C@@H]1CCCN1CCc1cc2cc(CNc3ccc(C(=O)C(F)(F)F)cc3)ccc2o1`, the Ki in [1] was determined as 2360 pM; in series [2], 740 pM.
The like results for `C[C@@H]1CCCN1CCc1cc2cc(CNc3ncccc3C#N)ccc2o1` were, in that order, 1920 pM and 740 pM.
As for `C[C@@H]1CCCN1CCc1cc2cc(Nc3cncnc3)ccc2o1`, the Ki in series [1] amounted to 270 pM; in [2], 80 pM. Also, in series [4], the bioavailability is 0%. The clearance in series [5] came out at 475 mL/min/kg. Further, the exposure (AUC) in series [6] is 0 ng·h/mL; in [7] it was 35.9 ng·h/mL. Besides, the half-life in series [9] is 0.3 h.
